Source: ChEMBL document CHEMBL3600340, “Design and synthesis of new barbituric- and thiobarbituric acid derivatives as potent urease inhibitors: Structure activity relationship and molecular modeling studies” (Bioorg Med Chem, 2015)
pIC50: −log10 of the molar value.

Biological target: Urease (Canavalia ensiformis, UniProt P07374)
Test: Inhibition of jack bean Urease assessed as ammonia production after 15 mins by indophenol method
Summary of the method: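 Jack bean urease preincubated with test compound (0.5 mM, concentration as printed) in buffer containing 100 mM urea at 30 °C for 15 min, pH 6.8. Ammonia quantified by indophenol method (phenol/nitroprusside plus alkaline hypochlorite). Absorbance read at 630 nm after 50 min.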

Chain of Urease (P07374 whole entry): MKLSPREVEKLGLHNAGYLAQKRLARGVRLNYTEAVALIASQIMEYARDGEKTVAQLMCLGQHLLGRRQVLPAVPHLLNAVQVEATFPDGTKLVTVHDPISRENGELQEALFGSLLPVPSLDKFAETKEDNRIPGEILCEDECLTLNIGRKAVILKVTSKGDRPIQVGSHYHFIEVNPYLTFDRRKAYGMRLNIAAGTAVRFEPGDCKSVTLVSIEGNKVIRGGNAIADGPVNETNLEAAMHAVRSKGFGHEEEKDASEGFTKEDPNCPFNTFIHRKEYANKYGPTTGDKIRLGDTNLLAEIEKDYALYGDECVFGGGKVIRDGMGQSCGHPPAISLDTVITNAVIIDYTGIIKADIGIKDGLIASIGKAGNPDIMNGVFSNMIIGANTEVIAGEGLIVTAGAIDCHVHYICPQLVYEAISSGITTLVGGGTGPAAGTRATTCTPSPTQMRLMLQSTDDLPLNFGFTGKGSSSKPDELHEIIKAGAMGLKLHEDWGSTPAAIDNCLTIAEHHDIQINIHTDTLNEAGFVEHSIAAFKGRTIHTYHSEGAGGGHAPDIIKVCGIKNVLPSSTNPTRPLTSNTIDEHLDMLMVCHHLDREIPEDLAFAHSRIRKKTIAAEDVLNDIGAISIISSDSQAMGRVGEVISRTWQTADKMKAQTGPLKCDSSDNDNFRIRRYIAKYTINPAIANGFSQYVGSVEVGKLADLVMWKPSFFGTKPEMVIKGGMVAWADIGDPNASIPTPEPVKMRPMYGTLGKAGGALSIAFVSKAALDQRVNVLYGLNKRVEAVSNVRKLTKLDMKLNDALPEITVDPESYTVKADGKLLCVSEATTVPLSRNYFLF

In order of rising pIC50:
1. O=C1NC(=S)NC(=O)C1=CNc1ccc(C(F)(F)F)cc1  3.87
2. O=C1NC(=O)C(=CNc2ccc(C(=O)O)c(O)c2)C(=O)N1  4.05
3. O=C1NC(=S)NC(=O)C1=CNc1cc(Cl)cc(Cl)c1  4.05
4. O=C1NC(=S)NC(=O)C1=CNc1ccccc1C(F)(F)F  4.19
5. O=C1NC(=O)C(=CNc2ccccc2S)C(=O)N1  4.28
6. O=C1NC(=S)NC(=O)C1=CNc1ccc(I)cc1  4.38
7. O=C1NC(=S)NC(=O)C1=CNc1ccc([N+](=O)[O-])c(C(=O)O)c1  4.40
8. O=C1NC(=S)NC(=O)C1=CNc1ccc(C(=O)O)c(O)c1  4.49
9. O=C1NC(=S)NC(=O)C1=CNc1cc([N+](=O)[O-])ccc1C(F)(F)F  4.54
10. O=C1NC(=S)NC(=O)C1=CNc1cc(C(=O)O)ccc1Cl  4.57
11. O=C1NC(=O)C(=CNc2ccc([N+](=O)[O-])c(C(=O)O)c2)C(=O)N1  4.59
12. O=C1NC(=S)NC(=O)C1=CNc1cccc(C(F)(F)F)c1  4.61
13. O=C1NC(=S)NC(=O)C1=CNc1cccc(C(=O)O)c1  4.66
14. O=C1NC(=S)NC(=O)C1=CNc1ccccc1O  4.71
15. O=C1NC(=S)NC(=O)C1=CNc1cc(C(=O)O)ccc1O  4.72
16. O=C1NC(=S)NC(=O)C1=CNc1ccccc1S  4.82
17. O=C1NC(=S)NC(=O)C1=CNc1ccccc1C(=O)O  4.89
18. O=C1NC(=S)NC(=O)C1=CNc1ccc(C(=O)O)cc1  5.05
19. O=C1NC(=S)NC(=O)C1=CNc1cc([N+](=O)[O-])ccc1C(=O)O  5.07
